Assay results reported in paper PMC4324418 (ACS Chemical Neuroscience, 2014).

How the values were obtained:
M4 KO mice [1] = assay: Touchscreen pairwise visual discrimination task, M4 KO mice; format: in vivo, mouse
How it was run: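 Mice aged 8–11 weeks were held at ~85% free-feeding weight, with water freely available. They were trained on touchscreen nosepoke discrimination (60 trials or 60 min) to ≥85% accuracy on 3 consecutive days. Next day: vehicle (10% Tween 80 IP) or test compound (3–30 mg/kg IP) 60 min pre-test, then saline or MK-801 (0.1–0.3 mg/kg IP) 30 min later. Mice were retested drug-free 24 h later. Analysis: ANOVA with Bonferroni tests.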

rat M1 receptor = assay: Calcium mobilization, selectivity; format: cell-based
How it was run: (§1)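 Cells were seeded at 15000/well in DMEM with 10% dialyzed FBS, 20 mM HEPES and 1 mM pyruvate, then cultured overnight at 37 °C/5% CO2. M2 and M4 lines were cotransfected with Gqi5. Cells were loaded with 1 μM Fluo-4AM (HBSS, 20 mM HEPES, 2.5 mM probenecid, pH 7.4) for 50 min at 37 °C. ACh was added 140 s after test compound. Calcium signal was expressed as % of the 10 μM ACh maximum.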

rats = assay: Amphetamine-induced hyperlocomotion in rats; format: in vivo; details: rat, amphetamine 0.75 mg/kg SC
[2] = Amphetamine-induced hyperlocomotion in rats; format: in vivo; details: Sprague-Dawley, rat, brain, po
human M4 = biological target: T1, human M4 (Homo sapiens, UniProt P08173); format: cell-based; details: maximum response as % of the Emax of ACh
T1 sequence (P08173 1-479): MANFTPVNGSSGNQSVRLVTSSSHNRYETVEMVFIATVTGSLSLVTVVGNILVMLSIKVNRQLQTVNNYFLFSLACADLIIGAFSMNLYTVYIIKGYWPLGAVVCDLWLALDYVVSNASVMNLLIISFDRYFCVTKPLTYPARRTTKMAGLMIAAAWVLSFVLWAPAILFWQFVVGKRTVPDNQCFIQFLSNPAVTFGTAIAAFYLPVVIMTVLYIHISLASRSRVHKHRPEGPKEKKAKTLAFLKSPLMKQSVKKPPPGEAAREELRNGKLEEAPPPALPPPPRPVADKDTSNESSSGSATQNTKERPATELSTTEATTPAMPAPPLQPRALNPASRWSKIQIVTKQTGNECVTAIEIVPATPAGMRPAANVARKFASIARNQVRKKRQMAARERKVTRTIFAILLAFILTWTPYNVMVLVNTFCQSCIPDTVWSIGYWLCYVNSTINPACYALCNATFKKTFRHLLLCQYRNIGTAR

human M2 receptor = assay: Calcium mobilization, selectivity; format: cell-based
How it was run: as §1

wild-type mice [3] = assay: Contextual fear conditioning, one-shock paradigm; format: in vivo, mouse; details: 3–30 mg/kg, measured 24 h later
How it was run: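 One-shock contextual conditioning used a 3 min session: 2 min habituation, one 0.4 mA shock, then 59 s before removal. Dosing was vehicle (10% Tween 80 in sterile water) or test compound at 3, 10 or 30 mg/kg IP. Mice were returned to the same chamber 24 h later, and percent time freezing was scored over 3 min.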

[4] = rat (data not shown)
wild-type mice [5] = format: in vivo, mouse; details: data not shown
How it was run: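 Wild-type mice received vehicle (10% Tween 80, IP) or test compound (30 mg/kg IP). Thirty minutes later they received saline (IP) or MK-801 (0.3 mg/kg IP).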

wild-type mice [6] = assay: Contextual fear conditioning, four-shock, MK-801-induced deficit; format: in vivo, mouse
How it was run: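 Subjects were wild-type and M4 KO mice, 8–11 weeks old, handled for 3 days and saline-injected 1 day before conditioning. Vehicle (10% Tween 80 in water, IP) or test compound (3–10 mg/kg IP) was given 30 min before saline or MK-801 (0.1–0.3 mg/kg IP). Mice entered the chamber 30 min later for a four-shock conditioning trial. Percent freezing was scored 24 h later, drug-free.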

rat M4 receptor = biological target: T2, rat M4 receptor (Rattus norvegicus, UniProt P08485); assay: Progressive fold-shift of ACh concentration-response curve; format: cell-based; details: operational model of allosterism
T2 sequence (P08485 1-478): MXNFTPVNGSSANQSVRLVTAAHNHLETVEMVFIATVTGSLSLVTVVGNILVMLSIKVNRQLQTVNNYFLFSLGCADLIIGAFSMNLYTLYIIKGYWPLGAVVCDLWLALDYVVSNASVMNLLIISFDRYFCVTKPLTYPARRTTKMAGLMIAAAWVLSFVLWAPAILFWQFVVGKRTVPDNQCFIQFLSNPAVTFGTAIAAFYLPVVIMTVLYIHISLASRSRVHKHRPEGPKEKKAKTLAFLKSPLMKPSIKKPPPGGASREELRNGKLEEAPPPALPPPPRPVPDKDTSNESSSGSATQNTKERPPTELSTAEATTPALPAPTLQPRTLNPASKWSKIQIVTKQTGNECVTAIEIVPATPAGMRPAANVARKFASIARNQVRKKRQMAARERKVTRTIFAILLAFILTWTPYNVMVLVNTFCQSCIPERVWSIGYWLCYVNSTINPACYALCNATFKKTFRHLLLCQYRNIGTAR

in vitro = in vitro ADME; details: rat, plasma
[7] = Biotransformation in cryopreserved rat hepatocytes; format: in vitro ADME; details: male, Sprague–Dawley rat (data not shown)
M4 KO mice [8] = assay: MK-801-induced hyperlocomotion in M4 KO mice; format: in vivo, mouse
How it was run: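 Wild-type and M4 KO mice were habituated 90 min in a photobeam open field. They then received vehicle (10% Tween 80 IP), followed 30 min later by saline or MK-801 IP, and activity was recorded for 120 min. Distance traveled was binned per 5 min. Totals covered t = 120 to 240 min and were analyzed by ANOVA with Bonferroni post hoc tests.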

[9] = M4 KO, VU0467154 10.0 mg/kg IP + MK-801 0.30 mg/kg IP
[10] = M4 KO, VU0467154 10.0 mg/kg IP + vehicle

## Cc1nnc2sc(C(=O)NCc3ccc(S(=O)(=O)C(F)(F)F)cc3)c(N)c2c1C [VU0467154, 5-amino-3,4-dimethyl-N-(4-((trifluoromethyl)sulfonyl)benzyl)thieno[2,3-c]pyridazine-6-carboxamide]
M4 KO mice [1]; M4 KO mice
  reversal of MK-801-induced pairwise discrimination deficit: did not reverse the MK-801-induced pairwise discrimination deficit
M4 KO mice [1]; M4 KO, MK-801 in combination with VU0467154 (vehicle 91%)
  response accuracy on the test day: 64%
M4 KO mice [1]; [9]
  correct reward collection latency: 1.57 ± 0.07 s
  correct touch latency: 8.45 ± 1.57 s
  time to complete 60 trials: 1120 ± 95.5 s
M4 KO mice [1]; [10]
  correct reward collection latency: 3.19 ± 0.73 s
  correct touch latency: 22.81 ± 8.86 s
  time to complete 60 trials: 2080 ± 384.9 ^e s
Rat M1 receptor
  potentiation of ACh response (calcium response): lack of a calcium response
rats; PO 1 mg/kg
  mean reversal of AHL: 21%
rats; PO 3 mg/kg
  mean reversal of AHL: 33%
rats; PO 10 mg/kg
  mean reversal of AHL: 46%
rats; PO 30 mg/kg
  mean reversal of AHL: 53%
rats; PO 56.6 mg/kg
  mean reversal of AHL: 42%
[2]; 3 mg/kg, mean Cbrain, PO 3 mg/kg, at 1.5 h postadministration
  concentration at 1.5 h: 750 nM
[2]; 3 mg/kg, mean Cbrain,u, PO 3 mg/kg, 1.5 h, in vitro rat fubrain 0.067
  concentration at 1.5 h: 50 nM
[2]; 10 mg/kg, mean Cbrain, PO 10 mg/kg, at 1.5 h postadministration
  concentration at 1.5 h: 1100 nM
[2]; 10 mg/kg, mean Cbrain,u, PO 10 mg/kg, 1.5 h, in vitro rat fubrain 0.067
  concentration at 1.5 h: 74 nM
[2]; 30 mg/kg, mean Cbrain,u, PO 30 mg/kg, 1.5 h, in vitro rat fubrain 0.067
  concentration at 1.5 h: 94 nM
[2]; 56.6 mg/kg, mean Cbrain,u, PO 56.6 mg/kg, 1.5 h, in vitro rat fubrain 0.067
  concentration at 1.5 h: 94 nM
Human M4
  %AChmax: 55%
Human M2 receptor
  potentiation of ACh response (calcium response): lack of a calcium response
wild-type mice [3]
  acquisition of contextual fear conditioning behaviors: dose-dependent enhancement
[4]
  biliary and urinary excretion of the parent compound: Negligible
wild-type mice [5]
  serotonin utilization in the NAS and CP: Neither single nor combined administration of VU0467154 with MK-801 altered serotonin utilization
wild-type mice [6]; VU0467154 alone, four-shock
  effect on contextual fear conditioning: had no effect on contextual fear conditioning
wild-type mice [6]; pretreatment 3–10 mg/kg
  reversal of MK-801-induced deficits in the acquisition of contextual fear conditioning: dose-dependently reversed
Rat M4 receptor
  efficacy cooperativity factor (log β): 0.91
  efficacy cooperativity factor β: 8.17
In vitro
  fraction unbound: 0.031
[7]
  turnover in hepatocytes: low turnover
M4 KO mice [8]
  effect on MK-801-induced hyperlocomotion: had no effect on the time course of MK-801-induced hyperlocomotion
